pIC50: −log10 of the molar value.
What was measured:
Leishmania chagasi = experiment: Antileishmanial activity against amastigotes stage of Leishmania chagasi MHOM/BR/1972/LD infected in BALB/c mouse bone-marrow derived macrophages incubated for 3 days by hematoxylin-eosin staining based cell counting method; assay type: functional, organism-based; details: 72 h
Leishmania amazonensis [1] = experiment: Antileishmanial activity against promastigote stage of Leishmania amazonensis MHOM/BR/73/M2269 by erythrosine-B staining based Neubauer chamber based cell counting method; assay type: functional, organism-based
Leishmania amazonensis [2] = experiment: Antileishmanial activity against promastigote stage of Leishmania amazonensis MHOM/BR/Josefa incubated for 72 hrs by XTT assay; assay type: functional, organism-based
Procedure, shortened: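 Promastigotes; IC50 is the concentration giving 50% growth inhibition. Values are mean ± SD of three separate experiments.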

[3] = Selectivity index, ratio of CC50 for mouse J774A1 cells to IC50 for promastigote stage of Leishmania amazonensis MHOM/BR/Josefa; assay type: toxicity; details: read-out: Ratio CC50/IC50
Procedure, shortened: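 SI is calculated as CC50 on J774A1 cells divided by the corresponding IC50 on promastigotes.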

Leishmania amazonensis [4] = experiment: Ratio of IC50 for miltefosine to IC50 for test compound for antileishmanial activity against promastigote stage of Leishmania amazonensis MHOM/BR/Josefa incubated for 72 hrs by XTT assay; assay type: functional
[5] = Cytotoxicity against BALB/c mouse peritoneal macrophages incubated for 48 hrs by MTT assay; assay type: cell-based, Peritoneal macrophage
Procedure, shortened: (§1)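 Intracellular amastigotes in macrophages and the matched macrophage cytotoxicity readout. Values are mean ± SD from three different experiments.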

Leishmania amazonensis [6] = experiment: Antileishmanial activity against amastigotes stage of Leishmania amazonensis MHOM/BR/Josefa infected in BALB/c mouse peritoneal macrophage incubated for 48 hrs by Giemsa staining based microscopic method; assay type: functional, organism-based; procedure, shortened: as §1
[7] = Selectivity index, ratio of CC50 for BALB/c mouse peritoneal macrophage to IC50 for amastigotes stage of Leishmania amazonensis MHOM/BR/Josefa infected in BALB/c mouse peritoneal macrophage; assay type: toxicity; details: peritoneal macrophages, read-out: Ratio CC50/IC50

| SMILES | pIC50 (Leishmania chagasi) | pIC50 (Leishmania amazonensis [1]) | pIC50 (Leishmania amazonensis [2]) | selectivity ratio [3] | Ratio IC50 (Leishmania amazonensis [4]) | CC50 at 48 h [5] | pIC50 (Leishmania amazonensis [6]) | selectivity ratio [7] |
| --- | --- | --- | --- | --- | --- | --- | --- | --- |
| COc1ccc([Te]2(Cl)OC3(CCCCC3)/C2=C\Cl)cc1 (stereo unspecified) | 6.30 |  |  |  |  |  |  |  |
| CC[N+](CC)(CC)Cc1ccccc1.ClC1=C[Te-](Cl)(Cl)(Cl)OC1 |  | 5.40 |  |  |  |  |  |  |
| CC1(c2cccc([Te][Te]c3cccc(C4(C)OCCO4)c3)c2)OCCO1 |  |  | 6.05 | 25 | 20 |  |  |  |
| c1ccc([Te][Te]c2ccccc2)cc1 |  |  | 5.85 | 42 |  |  |  |  |
| CC1(c2ccccc2[Te][Te]c2ccccc2C2(C)OCCO2)OCCO1 |  |  | 5.10 | 2 | 3 |  |  |  |
| CC1(c2ccc([Te][Te]c3ccc(C4(C)OCCO4)cc3)cc2)OCCO1 |  |  | 6.05 | 194 | 20 | 8300 nM | 6.30 | 18 |
| CCCCCCCCCCCCCCCCOP(=O)([O-])OCC[N+](C)(C)C [MILTEFOSINE] |  |  | 4.68 | 3 |  | 20300 nM | 5.77 | 12 |
